High-throughput results (PubChem)
Shown are actives, neighbours in structure and some others; about 2.2% of the full set was active somewhere.
ABHD5-PLIN5 inh: inhibitors of human ABHD5-perilipin-5 interaction; Split G. princeps luciferase complementation, luminescence, 4 h; 0.78% of 360,000 active; AID 602281; Q00G26+Q8WTS1; inhibition, % at 4 µM;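 active = inhibition above the mean inhibition across every tested compound plus 3 SD, cut at about 22% in these data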
HKDC1 inh: HKDC1 (human) hexokinase inhibition; recombinant HKDC1, G6PDH/diaphorase resazurin coupled fluorescence; inhibition, % at 20 µM; AID 493160; Q2TB90; 0.16% of 340,000 active;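 active = inhibition above about 35% when tested at 20 µM, limit read from the data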
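System: Recombinant HKDC1 hexokinase | Amount: HKDC1 at 5 µg/mL | Reagent: Glucose with 1 mM ATP | Doses: Single 20 µM dose | Incubation: Reaction time 90 min, room temperature, protected from light | Signal: Coupled resazurin fluorescence, excitation 525 nm, emission 613 nm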
PfG6PD inh: PfG6PD (Plasmodium falciparum) enzyme inhibition | PfGluPho enzyme, NADPH resazurin-diaphorase fluorescence | AID 504690 | inhibition, % at 20 µM | 0.78% of 350,000 active;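 active = inhibition reaching at least a set limit at 20 µM in the primary screen, cut at about 59% in these data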
Exocytosis inh: lytic granule exocytosis inhibition. TALL-104 LAMP-1 surface exposure, flow cytometry; cells stimulated with thapsigargin and PMA. inhibition, % at 10 µM. 0.66% of 360,000 active. AID 651702;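 active = inhibition above about 55%, limit read from the data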
ABHD5-PLIN5 conf: confirmation of human ABHD5-PLIN5 interaction inhibitors; shares compounds with ABHD5-PLIN5 inh; biochemical ABHD5-PLIN5 interaction, luminescence; inhibition, % at 4 µM; 67% of 2,200 active; AID 651612; in the data active = inhibition above about 23%
HNF4 split-luc: active in HNF4 split-luciferase counter-screen for ABHD5-PLIN5 inhibitors. shares compounds with ABHD5-PLIN5 inh. HNF4 dimerization, luminescence, biochemical. inhibition, % at 4 µM. 77% of 2,200 active. AID 651674;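 active = mean inhibition across replicate wells exceeding the computed hit threshold, cut at about 13% in these data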;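 note: light from luciferase halves that rejoin when HNF4 fusion proteins dimerize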
Target sequence (P41235 whole entry, looked up, the tested form may be a part): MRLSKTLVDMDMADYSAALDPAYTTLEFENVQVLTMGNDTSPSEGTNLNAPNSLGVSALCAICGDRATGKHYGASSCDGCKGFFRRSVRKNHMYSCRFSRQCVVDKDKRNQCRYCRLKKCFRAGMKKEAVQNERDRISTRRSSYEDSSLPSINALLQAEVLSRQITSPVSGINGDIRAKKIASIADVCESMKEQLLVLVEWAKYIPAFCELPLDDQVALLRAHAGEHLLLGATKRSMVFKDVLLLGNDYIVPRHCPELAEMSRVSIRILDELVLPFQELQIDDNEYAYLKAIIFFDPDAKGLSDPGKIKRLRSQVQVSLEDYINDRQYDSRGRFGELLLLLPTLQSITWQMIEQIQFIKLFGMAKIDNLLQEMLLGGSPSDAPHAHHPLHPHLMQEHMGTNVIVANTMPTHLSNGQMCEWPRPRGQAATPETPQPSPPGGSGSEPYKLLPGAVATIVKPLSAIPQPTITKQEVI
A number is an active result; - = inactive; ? = inconclusive; . = no result shown.

SMILES	ABHD5-PLIN5 inh	HKDC1 inh	PfG6PD inh	Exocytosis inh	ABHD5-PLIN5 conf	HNF4 split-luc
O=C(/C=C/c1cc(Br)ccc1O)c1ccco1	82	-	-	-	98	97
Cc1ccc(-n2nc3c(N4CCC(C(=O)NCCc5ccco5)CC4)nnc(C)c3c2C)cc1	30	-	-	-	-	-
O=C(CSc1nnc(-c2ccc(Cl)cc2)n1Cc1ccco1)c1cccs1	33.1	-	-	-	-	13.7
CC1=C(C(=O)Nc2ccccc2)C(c2ccc(Cl)cc2)n2c(s/c(=C/c3cccc(OCC(=O)O)c3)c2=O)=N1 (stereo not given)	27	-	-	-	49	29
CC(Oc1ccccc1F)C(=O)NNC(=O)c1ccc(F)c(S(=O)(=O)N2CCOCC2)c1 (stereo not given)	63.3	-	-	-	-	-
Cc1ccccc1N1CCN(C2CCCN(C(=O)CCN3CCCCC3=O)C2)CC1 (stereo not given)	-	-	-	-	.	.
N#C/C(=C\c1cccc(NC(=O)c2ccccc2Cl)c1)C(=O)NCCc1ccccc1	47.2	-	-	-	83.0	77.5
O=C(C(=Cc1ccccc1)CN1CCCCC1)c1ccccc1	46.7	-	-	-	77.3	65.1
Cc1[nH]nc(-c2ccc(O)cc2O)c1Oc1ccccc1	24	-	-	-	-	36
O=c1sc2ccccc2c(=O)n1Cc1ccccc1F	-	-	-	-	.	.
O=C(OCc1cn([C@@H]2CN(Cc3cccs3)[C@@H](c3ccccc3)C[C@H]2O)nn1)c1ccccc1	-	.	-	-	.	.
COc1cccc(C(=O)/C=C/c2ccc(OCC#N)c(OC)c2)c1	55	-	-	-	86	77
C=C1C(=O)O[C@H]2[C@H]1[C@H](OC(=O)/C(C)=C\C)C[C@]1(CO1)[C@@H]1[C@H](OC(C)=O)C=C(C)[C@]21O	25	-	-	-	46	40
CC(=O)/C=C1/C(=O)Nc2ccccc21	44	-	-	-	71	81
Cc1ccc(C)c(-n2c3nc(=O)n(C)c(=O)c-3cc3ccccc32)c1	-	-	-	-	.	.
O=[N+]([O-])c1cc(S(=O)(=O)C(F)(F)F)ccc1Sc1nc2ccccc2[nH]1	53.9	-	-	-	59.1	78.6
COc1ccc(/C=C(/NC(=O)c2ccc(OC)c(OC)c2)C(=O)NCCCn2ccnc2)cc1	-	-	-	-	.	.
CN(C)CC1CCC/C(=C\c2ccc(OC(=O)/C=C/c3ccccc3)cc2)C1=O (stereo not given)	-	-	-	-	.	.
COC(=O)COc1ccc(C2Nc3c(Cl)ccc(C(=O)O)c3C3C=CCC32)cc1 (stereo not given)	23.2	-	-	-	-	28.1
CC(C)N(C(C)C)S(=O)(=O)c1ccc(N2CCc3ccccc3C2)nc1	39.5	-	-	-	30.1	26.4
COc1ccc(N(CCCN2C(=O)c3cccc4cccc(c34)C2=O)C(=O)c2ccncc2)cc1	-	-	-	-	.	.
COc1ccc(CNC(=O)c2cccnc2Sc2ccc(Cl)cc2)cc1	89	-	-	-	-	-
O=C(Nc1cc(S(=O)(=O)N2CCOCC2)ccc1N1CCCC1)c1ccccc1F	-	.	-	-	.	.
CCOc1cc(CNCCO)cc(Br)c1OCc1ccccc1Cl	28	-	-	-	-	-
CCN1CCN(c2cc(N3CCc4ccccc4C3)c(F)cc2[N+](=O)[O-])CC1	26	-	-	-	-	-
SMILES	ABHD5-PLIN5 inh	HKDC1 inh	PfG6PD inh	Exocytosis inh	ABHD5-PLIN5 conf	HNF4 split-luc
O=S(=O)(/C=C/C=C/S(=O)(=O)c1ccccc1)c1ccccc1	90	-	-	-	91	111
O=C1C(Sc2ccccc2)=C[C@@]2(O)CC[C@@H](O)[C@]1(Sc1ccccc1)[C@H]2O	26	.	.	-	33	43
O=[N+]([O-])c1ccc(N=Nc2ncc[nH]2)cc1	30	-	-	79	57	52
COc1ccc(-n2cc(CN[C@H]3CCCCNC3=O)c(-c3cccc(F)c3)n2)cc1	-	-	-	-	.	.
COc1cc(OC)c(NS(=O)(=O)c2cc3[nH]c(=O)c(=O)[nH]c3cc2C)cc1Cl	-	-	-	-	.	.
CC(C)NC(=O)C(=O)NNC(=O)CCc1ccccc1	-	-	-	-	.	.
O=C(Nc1ccccc1Cl)Oc1ccc(-c2ccccc2)cc1	-	-	-	-	.	.
COc1cccc(OCC(O)CN2CCC(CN3C(=O)c4cccc5cccc(c45)C3=O)CC2)c1 (stereo not given)	-	-	-	-	.	.
Cc1nn(-c2ccccc2)c(C)c1C(=O)N1CCN(S(=O)(=O)c2ccccc2)CC1	-	-	-	-	.	.
Cc1sc2nc(SCC(=O)NCc3ccco3)n(C)c(=O)c2c1C	-	-	-	-	.	.
O=C(O)CCc1ccc(-c2ccc(Br)cc2)o1	29.0	-	-	-	24.0	71.2
O=C1c2ccccc2C(Nc2cccnc2)N1Cc1ccc2c(c1)OCO2 (stereo not given)	-	-	-	-	.	.
COc1cc(C(=O)/C=C/c2cccnc2)c([N+](=O)[O-])cc1OC	47	-	-	-	74	72
C[C@H](CO)N1C[C@H](C)[C@@H](CN(C)Cc2ccc3c(c2)OCO3)Oc2c(NC(=O)C3CCCCC3)cccc2C1=O	-	-	-	-	.	.
COC(=O)c1cccc(N2CCCC2=O)c1	-	-	-	-	.	.
O=C1CC(SC(=S)C2CCCC2=O)C(=O)N1 (stereo not given)	-	.	-	-	.	.
O=Cc1ccc(-c2cccs2)s1	-	-	-	-	.	.
O=C(CCCCN1CCCCC1)c1ccccc1	-	-	-	-	.	.
CC[n+]1c(/C=C/Nc2ccccc2)sc2ccccc21	-	-	-	-	.	.
COc1ccc(OCc2nnc(SCC(=O)N(C)Cc3ccccc3)n2N)cc1	-	-	-	-	.	.
O=C(/C=C/c1ccccc1O)c1ccco1	61	-	-	-	83	78
O=c1c2cc(N3CCOCC3)ccc2[nH]c(=S)n1Cc1ccco1	25	-	-	-	43	77
Cc1[nH]c(C)c(C(=O)/C=C/c2ccc([N+](=O)[O-])cc2)c1C	25	-	-	-	39	44
CC(C)(C)c1ccc(C(=O)NC2CCN(Cc3ccccc3)CC2)cc1	-	-	-	?	.	.
Cc1nn(C)cc1NC(=O)CCSc1nc(-c2ccco2)cc(C(F)(F)F)n1	88	-	-	-	-	-
SMILES	ABHD5-PLIN5 inh	HKDC1 inh	PfG6PD inh	Exocytosis inh	ABHD5-PLIN5 conf	HNF4 split-luc
COc1ccc(NC(=O)/C(C#N)=C\c2ccc(Br)o2)cc1	-	-	-	-	.	.
CC(C)OC(=O)CN1C(=O)S/C(=C/c2ccc(N3CCCCC3)o2)C1=O	34	-	-	63	61	102
CCOc1cc(CNCCCN2CCOCC2)cc(Br)c1OCc1ccccc1Cl	30	-	-	-	-	17
CCn1c(SCC(=O)N/N=C/C=C/c2ccco2)nnc1-c1ccc(OC)cc1	30	-	-	-	-	40
COc1cc(/C=C/C(=O)c2ccc(O)cc2)ccc1OCC#N	-	-	-	-	.	.
C=CCNC(=O)/C(C#N)=C/c1ccccc1Cl	-	-	-	-	.	.
